From ChEMBL document CHEMBL4229554, “Design and Characterization of Novel Covalent Bromodomain and Extra-Terminal Domain (BET) Inhibitors Targeting a Methionine” (J Med Chem, 2018)
pIC50: −log10 of the molar value. Active and inactive are the calls of the source. No cut-off for these calls is given here.

Tests used:
MV4-11 [1] = test: Induction of apoptosis in human MV4-11 cells assessed as late apoptotic cells after 72 hrs by FITC annexin V-staining based flow cytometry (reference value: 1.53%); format: functional
[2] = biological target: T1, Bromodomain-containing protein 4 (Homo sapiens, UniProt O60885); test: Inhibition of N-terminal His-tagged BRD4 (BD1) (unknown origin) using biotinylated tetra-acetylated histone H4 peptide after 4 hrs by alpha-screen assay
Outline: (§1)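 AlphaScreen: N-terminally His-tagged BRD4(BD1) (20–200 nM) with biotinylated tetra-acetylated H4 peptide (3–75 nM) in 50 mM HEPES, 100 mM NaCl, 0.1% BSA, pH 7.4, under green light. Nickel-chelate acceptor and streptavidin donor beads at 2 µg/mL final, serially diluted compounds added. Luminescence read at 570 nm.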

MV4-11 [3] = test: Induction of apoptosis in human MV4-11 cells assessed as viable cells after 72 hrs by FITC annexin V-staining based flow cytometry (reference value: 96.4%); format: functional
[4] = biological target: T1, Bromodomain-containing protein 4; test: Inhibition of N-terminal His-tagged BRD4 (BD1) (unknown origin) using biotinylated tetra-acetylated histone H4 peptide after 5 mins by alpha-screen assay; outline: as §1
MV4-11 [5] = test: Antiproliferative activity against human MV4-11 cells preincubated for 24 hrs by followed by compound washout measured after 48 hrs post compound washout by cell-titer 96 aqueous one solution reagent-based assay; format: functional
Outline: (§2)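 Washout format: MV4-11 plated at 25,000 cells/well with two-fold dilutions, triplicate wells. Cells treated 24 h, compound removed and cells washed twice with conditioned media. Growth continued 48 h in compound-free media. Read with CellTiter 96 AQueous One reagent, absorbance 490 nm, expressed as % of DMSO control.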

[6] = biological target: T1, Bromodomain-containing protein 4; test: Inhibition of N-terminal His-tagged BRD4 (BD1) (unknown origin) using biotinylated tetra-acetylated histone H4 peptide after 30 mins by alpha-screen assay
[7] = biological target: T1, Bromodomain-containing protein 4; test: Binding affinity to N-terminal His-tagged BRD4 (BD1) (unknown origin) assessed as change in melting temperature at 100 uM after 4 hrs by SYPRO orange protein staining-based thermal denaturation assay
Outline: (§3)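 N-terminally His-tagged recombinant BRD4(BD1), 5 µM, incubated with 100 µM compound and 5X SYPRO Orange in 50 mM NaCl/50 mM HEPES pH 7.4 for 30 min or 4 h. Protein thermal shift melt gives ΔTm; more than one transition may be resolved.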

[8] = biological target: T1, Bromodomain-containing protein 4; test: Inhibition of N-terminal His-tagged BRD4 (BD1/BD2) (unknown origin) using biotinylated tetra-acetylated histone H4 peptide after 30 mins by alpha-screen assay
MV4-11 [9] = test: Induction of apoptosis in human MV4-11 cells assessed as necrotic cells after 72 hrs by FITC annexin V-staining based flow cytometry (reference value: 0.21%); format: functional
MV4-11 [10] = test: Antiproliferative activity against human MV4-11 cells incubated for 24 hrs followed by compound removal and further incubation for 48 hrs by cell-titer 96 aqueous one solution reagent-based assay; format: functional; outline: as §2
PBMC = test: Cytotoxicity against human PBMC assessed as reduction in cell viability after 24 hrs by cell-titer 96 aqueous one solution reagent-based assay
[11] = biological target: T1, Bromodomain-containing protein 4; test: Ratio of IC50 for inhibition of N-terminal His-tagged BRD4 (BD1) (unknown origin) using biotinylated tetra-acetylated histone H4 peptide after 4 hrs by alpha-screen assay to IC50 for inhibition of N-terminal His-tagged BRD4(BD1) (unknown origin) using biotinylated tetra-acetylated histone H4 peptide after 5 mins by alpha-screen assay; outline: as §1
[12] = biological target: T1, Bromodomain-containing protein 4; test: Binding affinity to N-terminal His-tagged BRD4 (BD1) (unknown origin) assessed as change in melting temperature at 100 uM after 0.5 hrs by SYPRO orange protein staining-based thermal denaturation assay; outline: as §3
MV4-11 [13] = test: Induction of apoptosis in human MV4-11 cells assessed as early apoptotic cells after 72 hrs by FITC annexin V-staining based flow cytometry (reference value: 1.87%); format: functional
[14] = biological target: T1, Bromodomain-containing protein 4; test: Inhibition of N-terminal His-tagged BRD4 (BD1) (unknown origin) using biotinylated tetra-acetylated histone H4 peptide after 1 hr by alpha-screen assay; outline: as §1
[15] = biological target: T1, Bromodomain-containing protein 4; test: Inhibition of N-terminal His-tagged BRD4 (BD2) (unknown origin) using biotinylated tetra-acetylated histone H4 peptide after 30 mins by alpha-screen assay
[16] = biological target: CREB-binding protein (Homo sapiens) (UniProt Q92793); test: Binding affinity to CREBBP (unknown origin) assessed as change in melting temperature at 100 uM after 0.5 to 4 hrs by SYPRO orange protein staining-based thermal denaturation assay
Outline: (§4)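 Thermal shift (PTS) screen of non-BET bromodomains. Each domain at 5 µM incubated with 100 µM covalent or control compound plus 5X SYPRO Orange in 50 mM NaCl/50 mM HEPES pH 7.4 for 30 min or 4 h. Change in Tm recorded, with a search for a high-Tm species.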

[17] = biological target: T1, Bromodomain-containing protein 4; test: Irreversible inhibition of BRD4 in human MV4-11 cells assessed as suppression of BCL2 mRNA levels preincubated for 4 hrs followed by compound washout measured after 4 to 24 hrs post washout by RT-PCR analysis; format: cell-based
Outline: (§5)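 MV4-11 cells, 50,000/well, exposed for 4 h at 37 °C, 5% CO2 to compound in IMDM + 10% FBS (0.2% DMSO final; DMSO-only control). Cells washed 3 times with conditioned media and placed in compound-free media, then harvested after washout for mRNA capture. One-step TaqMan real-time PCR with cyclophilin A reference. Results given as % of DMSO control.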

[18] = biological target: Histone acetyltransferase p300 (Homo sapiens) (UniProt Q09472); test: Binding affinity to P300 (unknown origin) assessed as change in melting temperature at 100 uM after 0.5 to 4 hrs by SYPRO orange protein staining-based thermal denaturation assay; outline: as §4
Peregrin (Homo sapiens) = biological target: T2, Peregrin (Homo sapiens) (UniProt P55201); test: Binding affinity to BRPF1 (unknown origin) assessed as change in melting temperature at 100 uM after 0.5 to 4 hrs by SYPRO orange protein staining-based thermal denaturation assay; outline: as §4
T2 sequence (whole entry): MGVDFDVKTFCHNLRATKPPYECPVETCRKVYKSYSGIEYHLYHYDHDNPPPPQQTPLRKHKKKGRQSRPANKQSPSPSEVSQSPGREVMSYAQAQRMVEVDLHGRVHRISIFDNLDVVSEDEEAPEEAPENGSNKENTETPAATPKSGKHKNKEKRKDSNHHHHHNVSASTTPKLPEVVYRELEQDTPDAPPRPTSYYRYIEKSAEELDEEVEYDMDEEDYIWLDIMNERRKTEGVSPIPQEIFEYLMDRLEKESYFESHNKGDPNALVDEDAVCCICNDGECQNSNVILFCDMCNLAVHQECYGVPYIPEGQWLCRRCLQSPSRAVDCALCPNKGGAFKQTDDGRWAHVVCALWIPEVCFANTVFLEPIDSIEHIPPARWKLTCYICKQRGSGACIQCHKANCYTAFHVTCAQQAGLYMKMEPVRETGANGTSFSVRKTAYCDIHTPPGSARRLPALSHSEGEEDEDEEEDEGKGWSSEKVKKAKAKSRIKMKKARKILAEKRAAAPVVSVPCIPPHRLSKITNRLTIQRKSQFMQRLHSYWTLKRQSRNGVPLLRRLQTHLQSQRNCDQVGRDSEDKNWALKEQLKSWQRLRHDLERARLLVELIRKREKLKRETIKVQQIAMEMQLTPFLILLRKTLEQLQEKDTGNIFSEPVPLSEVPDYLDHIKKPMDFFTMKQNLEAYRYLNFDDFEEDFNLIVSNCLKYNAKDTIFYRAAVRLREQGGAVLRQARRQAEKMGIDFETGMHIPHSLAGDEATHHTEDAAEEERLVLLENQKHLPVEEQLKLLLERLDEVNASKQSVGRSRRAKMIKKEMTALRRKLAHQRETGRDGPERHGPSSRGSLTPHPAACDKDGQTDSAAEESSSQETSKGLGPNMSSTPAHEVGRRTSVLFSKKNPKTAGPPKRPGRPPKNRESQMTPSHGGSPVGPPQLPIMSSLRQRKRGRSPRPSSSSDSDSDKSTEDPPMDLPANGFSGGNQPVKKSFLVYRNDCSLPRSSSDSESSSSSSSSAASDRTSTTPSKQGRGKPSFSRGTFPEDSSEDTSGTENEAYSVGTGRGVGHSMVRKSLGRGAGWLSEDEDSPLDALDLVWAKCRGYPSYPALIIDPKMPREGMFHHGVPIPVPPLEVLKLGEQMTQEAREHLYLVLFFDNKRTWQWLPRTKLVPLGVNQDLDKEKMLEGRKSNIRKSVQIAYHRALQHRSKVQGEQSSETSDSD

[19] = biological target: T1, Bromodomain-containing protein 4; test: Irreversible inhibition of BRD4 in human MV4-11 cells assessed as suppression of […] mRNA levels preincubated for 4 hrs followed by compound washout measured after 4 to 24 hrs post washout by RT-PCR analysis; format: cell-based; outline: as §5
MV4-11 [20] = test: Antiproliferative activity against human MV4-11 cells after 48 hrs by cell-titer 96 aqueous one solution reagent-based assay; format: functional
Outline: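 MV4-11 seeded at 25,000–50,000 cells/well with two-fold compound dilutions added at seeding, triplicate wells. DMSO 0.1% final as negative control. Continuous treatment at 37 °C, 5% CO2, measured at 48 h. CellTiter 96 AQueous One reagent for 3 h, then absorbance at 490 nm. % proliferation = (OD sample − OD blank)/OD DMSO × 100. IC50 taken from dose–response.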

[21] = biological target: PH-interacting protein (Homo sapiens) (UniProt Q8WWQ0); test: Binding affinity to PHIP (unknown origin) assessed as change in melting temperature at 100 uM after 0.5 to 4 hrs by SYPRO orange protein staining-based thermal denaturation assay; outline: as §4
[22] = biological target: SWI/SNF-related matrix-associated actin-dependent regulator of chromatin subfamily A member 4 (Homo sapiens) (UniProt P51532); test: Binding affinity to BRG1 (unknown origin) assessed as change in melting temperature at 100 uM after 0.5 to 4 hrs by SYPRO orange protein staining-based thermal denaturation assay; outline: as §4
[23] = biological target: T1, Bromodomain-containing protein 4; test: Irreversible inhibition of BRD4 in human MV4-11 cells assessed as suppression of IL1RN mRNA levels preincubated for 4 hrs followed by compound washout measured after 4 to 24 hrs post washout by RT-PCR analysis; format: cell-based; outline: as §5
[24] = biological target: T1, Bromodomain-containing protein 4; test: Irreversible inhibition of BRD4 in human MV4-11 cells assessed as suppression of CCR1 mRNA levels preincubated for 4 hrs followed by compound washout measured after 4 to 24 hrs post washout by RT-PCR analysis; format: cell-based; outline: as §5
[25] = biological target: Transcription initiation factor TFIID subunit 1 (Homo sapiens) (UniProt P21675); test: Binding affinity to TAF1(2) (unknown origin) assessed as change in melting temperature at 100 uM after 0.5 to 4 hrs by SYPRO orange protein staining-based thermal denaturation assay; outline: as §4
[26] = biological target: T1, Bromodomain-containing protein 4; test: Irreversible inhibition of BRD4 in human MV4-11 cells assessed as suppression of MYC mRNA levels preincubated for 4 hrs followed by compound washout measured after 4 to 24 hrs post washout by RT-PCR analysis; format: cell-based; outline: as §5
[27] = biological target: T1, Bromodomain-containing protein 4; test: Binding affinity to N-terminal His-tagged BRD4 (BD1) (unknown origin) assessed as change in melting temperature incubated for 4 hrs in presence of increasing concentrations of cysteine amino acids by SYPRO orange protein staining-based thermal denaturation assay
Outline: (§6)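 Preformed BRD4(BD1)–compound covalent complex incubated with excess free cysteine or methionine. Reversibility assessed by SYPRO Orange thermal denaturation, monitoring the complex's Tm.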

[28] = biological target: T1, Bromodomain-containing protein 4; test: Binding affinity to N-terminal His-tagged BRD4 (BD1) (unknown origin) assessed as change in melting temperature incubated for 4 hrs in presence of increasing concentrations of methionine by SYPRO orange protein staining-based thermal denaturation assay; outline: as §6

Chain of Transcription initiation factor TFIID subunit 1 (Homo sapiens) (P21675 whole entry): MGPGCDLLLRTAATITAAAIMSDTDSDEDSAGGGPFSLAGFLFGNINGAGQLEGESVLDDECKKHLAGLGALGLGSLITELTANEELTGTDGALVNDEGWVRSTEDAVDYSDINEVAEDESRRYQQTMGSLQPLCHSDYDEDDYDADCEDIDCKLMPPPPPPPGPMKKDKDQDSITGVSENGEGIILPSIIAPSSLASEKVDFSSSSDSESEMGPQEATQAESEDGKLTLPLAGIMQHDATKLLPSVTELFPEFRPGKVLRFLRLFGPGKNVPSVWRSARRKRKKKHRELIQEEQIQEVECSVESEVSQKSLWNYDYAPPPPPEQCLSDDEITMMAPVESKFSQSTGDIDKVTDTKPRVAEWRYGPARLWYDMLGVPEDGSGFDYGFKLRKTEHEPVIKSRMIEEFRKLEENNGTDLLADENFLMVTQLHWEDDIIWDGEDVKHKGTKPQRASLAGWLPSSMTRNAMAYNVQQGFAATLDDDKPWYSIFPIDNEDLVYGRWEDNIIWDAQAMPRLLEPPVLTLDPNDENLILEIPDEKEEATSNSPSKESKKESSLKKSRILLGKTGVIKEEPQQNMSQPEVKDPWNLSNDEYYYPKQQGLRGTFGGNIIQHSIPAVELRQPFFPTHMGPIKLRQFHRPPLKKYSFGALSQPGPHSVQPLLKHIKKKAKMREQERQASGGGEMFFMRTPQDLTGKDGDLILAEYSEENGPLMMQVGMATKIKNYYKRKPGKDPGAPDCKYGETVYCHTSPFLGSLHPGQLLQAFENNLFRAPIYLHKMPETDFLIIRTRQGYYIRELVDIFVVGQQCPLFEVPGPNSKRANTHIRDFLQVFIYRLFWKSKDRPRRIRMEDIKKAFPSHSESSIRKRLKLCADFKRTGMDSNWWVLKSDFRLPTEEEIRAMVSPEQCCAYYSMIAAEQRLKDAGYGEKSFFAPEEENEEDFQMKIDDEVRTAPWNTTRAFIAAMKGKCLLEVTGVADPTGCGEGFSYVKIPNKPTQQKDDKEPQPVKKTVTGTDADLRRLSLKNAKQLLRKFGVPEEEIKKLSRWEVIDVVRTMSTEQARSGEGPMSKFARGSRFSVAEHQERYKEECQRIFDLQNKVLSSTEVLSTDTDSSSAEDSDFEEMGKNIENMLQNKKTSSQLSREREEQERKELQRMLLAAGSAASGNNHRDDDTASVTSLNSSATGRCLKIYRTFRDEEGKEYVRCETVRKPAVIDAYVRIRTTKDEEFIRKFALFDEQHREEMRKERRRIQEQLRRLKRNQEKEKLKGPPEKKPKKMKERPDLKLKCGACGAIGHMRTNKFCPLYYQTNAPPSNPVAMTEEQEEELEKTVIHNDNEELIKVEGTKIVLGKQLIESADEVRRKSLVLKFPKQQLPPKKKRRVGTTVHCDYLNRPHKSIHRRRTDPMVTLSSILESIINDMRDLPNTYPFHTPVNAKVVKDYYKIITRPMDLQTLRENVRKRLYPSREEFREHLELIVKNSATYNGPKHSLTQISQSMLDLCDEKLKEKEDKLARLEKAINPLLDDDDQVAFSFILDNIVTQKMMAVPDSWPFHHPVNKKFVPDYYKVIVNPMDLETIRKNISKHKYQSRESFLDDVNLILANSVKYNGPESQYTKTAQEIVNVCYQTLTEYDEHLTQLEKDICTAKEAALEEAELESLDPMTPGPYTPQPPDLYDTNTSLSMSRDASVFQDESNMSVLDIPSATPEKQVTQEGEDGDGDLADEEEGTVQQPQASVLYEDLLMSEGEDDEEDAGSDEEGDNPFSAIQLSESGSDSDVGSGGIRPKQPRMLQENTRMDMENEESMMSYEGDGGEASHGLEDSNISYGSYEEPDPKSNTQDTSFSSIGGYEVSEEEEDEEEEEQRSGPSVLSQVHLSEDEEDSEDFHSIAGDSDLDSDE
Chain of Histone acetyltransferase p300 (Homo sapiens) (Q09472 whole entry): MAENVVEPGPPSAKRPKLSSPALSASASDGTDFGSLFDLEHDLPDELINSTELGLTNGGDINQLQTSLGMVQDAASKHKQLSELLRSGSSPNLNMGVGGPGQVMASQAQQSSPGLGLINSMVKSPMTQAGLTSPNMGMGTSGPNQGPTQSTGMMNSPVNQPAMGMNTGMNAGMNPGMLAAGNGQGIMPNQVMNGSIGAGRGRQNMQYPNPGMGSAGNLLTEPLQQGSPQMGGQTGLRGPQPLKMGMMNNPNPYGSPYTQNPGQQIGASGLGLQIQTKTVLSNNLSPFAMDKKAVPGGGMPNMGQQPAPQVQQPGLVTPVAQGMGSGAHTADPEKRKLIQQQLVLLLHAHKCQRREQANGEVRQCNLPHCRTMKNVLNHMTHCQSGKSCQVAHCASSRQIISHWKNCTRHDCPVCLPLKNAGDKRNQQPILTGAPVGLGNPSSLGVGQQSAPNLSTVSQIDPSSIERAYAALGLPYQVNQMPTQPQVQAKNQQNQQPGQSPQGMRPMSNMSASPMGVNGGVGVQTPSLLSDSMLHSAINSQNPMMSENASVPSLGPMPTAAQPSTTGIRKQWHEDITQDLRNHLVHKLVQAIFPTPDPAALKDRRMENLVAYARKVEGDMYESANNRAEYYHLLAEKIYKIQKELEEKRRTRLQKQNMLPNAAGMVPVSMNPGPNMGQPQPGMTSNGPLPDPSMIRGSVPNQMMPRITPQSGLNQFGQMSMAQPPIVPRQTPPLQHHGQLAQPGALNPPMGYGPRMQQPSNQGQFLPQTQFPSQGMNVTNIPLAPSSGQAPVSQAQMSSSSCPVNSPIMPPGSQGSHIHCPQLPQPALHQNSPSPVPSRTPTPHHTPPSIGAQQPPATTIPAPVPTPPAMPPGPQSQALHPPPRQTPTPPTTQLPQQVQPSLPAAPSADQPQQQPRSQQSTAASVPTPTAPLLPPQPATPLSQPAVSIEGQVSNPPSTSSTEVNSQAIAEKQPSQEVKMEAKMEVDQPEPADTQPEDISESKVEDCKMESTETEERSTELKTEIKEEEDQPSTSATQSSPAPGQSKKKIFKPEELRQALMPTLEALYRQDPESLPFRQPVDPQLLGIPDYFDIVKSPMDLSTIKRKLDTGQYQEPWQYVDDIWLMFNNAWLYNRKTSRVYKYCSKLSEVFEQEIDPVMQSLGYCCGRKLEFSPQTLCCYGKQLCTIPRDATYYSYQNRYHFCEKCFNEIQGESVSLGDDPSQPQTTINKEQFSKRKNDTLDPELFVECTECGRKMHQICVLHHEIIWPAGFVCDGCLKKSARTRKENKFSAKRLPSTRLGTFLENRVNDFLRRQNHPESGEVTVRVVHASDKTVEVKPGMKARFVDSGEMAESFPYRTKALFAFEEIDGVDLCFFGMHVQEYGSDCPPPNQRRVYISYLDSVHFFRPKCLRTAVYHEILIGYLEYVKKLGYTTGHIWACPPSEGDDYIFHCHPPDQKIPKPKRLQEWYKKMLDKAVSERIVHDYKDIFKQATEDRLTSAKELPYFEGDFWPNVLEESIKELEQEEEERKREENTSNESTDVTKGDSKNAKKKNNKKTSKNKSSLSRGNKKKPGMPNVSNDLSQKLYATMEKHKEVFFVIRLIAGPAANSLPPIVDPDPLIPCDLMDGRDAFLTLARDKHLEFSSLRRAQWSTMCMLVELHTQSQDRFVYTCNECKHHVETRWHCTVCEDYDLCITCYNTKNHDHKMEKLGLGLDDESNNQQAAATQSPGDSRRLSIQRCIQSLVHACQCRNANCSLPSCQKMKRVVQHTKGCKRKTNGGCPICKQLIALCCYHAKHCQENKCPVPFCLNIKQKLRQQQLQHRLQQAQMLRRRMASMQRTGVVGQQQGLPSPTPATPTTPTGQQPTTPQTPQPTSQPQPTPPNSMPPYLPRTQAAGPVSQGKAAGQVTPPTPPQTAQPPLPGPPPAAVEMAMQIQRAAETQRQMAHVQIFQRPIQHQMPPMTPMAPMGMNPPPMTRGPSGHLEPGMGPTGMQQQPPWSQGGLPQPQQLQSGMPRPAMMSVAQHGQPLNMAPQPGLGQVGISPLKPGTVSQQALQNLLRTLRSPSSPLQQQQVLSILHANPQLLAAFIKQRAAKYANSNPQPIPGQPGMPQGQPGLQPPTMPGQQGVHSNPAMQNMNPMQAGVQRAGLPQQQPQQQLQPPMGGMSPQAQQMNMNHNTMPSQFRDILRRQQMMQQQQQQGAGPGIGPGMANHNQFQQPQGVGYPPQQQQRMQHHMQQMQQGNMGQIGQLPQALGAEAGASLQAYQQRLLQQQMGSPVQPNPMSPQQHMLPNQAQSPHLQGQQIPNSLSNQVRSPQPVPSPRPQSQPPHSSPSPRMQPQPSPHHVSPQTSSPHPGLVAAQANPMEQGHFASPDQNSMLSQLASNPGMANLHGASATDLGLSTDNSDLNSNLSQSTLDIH

pIC50 [2]	pIC50 [4]	pIC50 [6]	Activity [7]	pIC50 [8]	Ratio IC50 [11]	Activity [12]	pIC50 [14]	pIC50 [15]	Activity [16]	Activity [18]	Activity (Peregrin (Homo sapiens))	Activity [21]	Structure (SMILES)	Activity (MV4-11 [1]) [%]	Activity (MV4-11 [3]) [%]	Activity (MV4-11 [5])	Activity (MV4-11 [9]) [%]	Activity (MV4-11 [10])	Activity (PBMC)	Activity (MV4-11 [13]) [%]	also measured
7.82	6.56	7.30	Active	7.22	18	Active	7.12	7.30					Cc1noc(C)c1-c1cc(N)c2ncn(Cc3ccc(C4CO4)cc3)c2c1 (stereo not given)	19.6	12.5	Active	2.05	Active	Non-Toxic	65.9	
		6.80	Active			Active		6.89	inactive	inactive	inactive	inactive	Cc1noc(C)c1-c1ccc(=O)n(Cc2ccc(C3CO3)c(F)c2)c1 (stereo not given)			Active		Active			inhibition [17]: Active; inhibition [19]: Active; Activity (MV4-11 [20]): Active; Activity [22]: inactive; inhibition [23]: Active; inhibition [24]: Active; Activity [25]: inactive; inhibition [26]: Active
7.72	7.77	7.70	Active	7.30	1	Active	8.10	8.00					Cc1noc(C)c1-c1cc(N)c2ncn(Cc3ccccc3)c2c1	24.2	17.6		13.3		Non-Toxic	45	
		6.64		6.55				7.10	inactive	inactive	inactive	inactive	Cc1noc(C)c1-c1ccc(=O)n(Cc2ccccc2)c1								Activity [27]: Active; Activity [22]: inactive; Activity [28]: Active; ΔTm [12]: 5 °C; Activity [25]: inactive
